In brackets after ≈: the same amount, converted by molar mass. Activity calls are given as the source filed them. The rule behind the calls is not given here.
Columns and labels:
Nakaseomyces glabratus [1] = test: Fungicidal activity against Candida glabrata MTCC 3019 assessed as fungal killing incubated for 24 hrs; format: functional; settings: MTCC 3019, 24 h
Summary of the method: (§1)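 Compound at 125–0.97 µg/mL in Mueller Hinton broth in microcentrifuge tubes, each Candida strain added, held 24 h at 37 °C. 10 µL of the treated suspension plated on Mueller Hinton agar and incubated a further 24 h at 37 °C. MFC is the lowest concentration that kills the strain. Duplicates, means reported.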

Pichia sporocuriosa [2] = test: Ratio of MFC to MIC against Issatchenkia hanoiensis MTCC 4755; format: functional
Summary of the method: (§2)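 MIC by agar well diffusion: Candida lawns on Mueller-Hinton agar, wells loaded with compound in 10% DMSO (125–0.97 µg/mL), 24 h at 37 °C, lowest concentration giving an inhibition zone. MFC: compound in Mueller-Hinton broth (125–0.97 µg/mL) with yeast, 24 h at 37 °C, 10 µL plated on agar, lowest killing concentration after 24 h. Ratio is MFC/MIC.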

Pseudomonas aeruginosa = test: Antibacterial activity against Pseudomonas aeruginosa MTCC 2453 assessed as inhibition of bacterial growth incubated for 24 hrs by agar well diffusion method; format: functional
Summary of the method: (§3)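 Strains from MTCC; inoculum at 0.5 McFarland spread on Mueller-Hinton agar; 6 mm wells loaded with compound over 125–0.97 µg/mL; ciprofloxacin positive control (same range), DMSO negative control. Plates held 24 h at 37 °C; MIC taken as lowest concentration giving a clear inhibition zone. Triplicate runs, mean MIC reported.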

Candida parapsilosis [3] = test: Fungicidal activity against Candida parapsilosis MTCC 1744 assessed as fungal killing incubated for 24 hrs; format: functional; settings: Lodderomyces parapsilosis, MTCC 1744, 24 h; summary of the method: as §1
Pichia sporocuriosa [4] = test: Fungicidal activity against Issatchenkia hanoiensis MTCC 4755 assessed as fungal killing incubated for 24 hrs; format: functional; settings: MTCC 4755, 24 h; summary of the method: as §1
Candida albicans [5] = test: Antifungal activity against Candida albicans MTCC 1637 assessed as inhibition of fungal growth incubated for 24 hrs by agar well diffusion method; format: functional; settings: MTCC 1637, 24 h
Summary of the method: (§4)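 Candida strains from MTCC, pre-cultured and spread on Mueller Hinton agar. Wells received compound dissolved in 10% DMSO, 125–0.97 µg/mL; miconazole standard over the same range, DMSO negative control. After 24 h at 37 °C, MIC was read as the lowest concentration giving an inhibition zone. Duplicate experiments, means given.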

Escherichia coli = test: Antibacterial activity against Escherichia coli MTCC 739 assessed as inhibition of bacterial growth incubated for 24 hrs by agar well diffusion method; format: functional; summary of the method: as §3
Candida albicans [6] = test: Antifungal activity against Candida albicans MTCC 3017 assessed as inhibition of fungal growth incubated for 24 hrs by agar well diffusion method; format: functional; settings: MTCC 3017, 24 h; summary of the method: as §4
Nakaseomyces glabratus [7] = test: Ratio of MFC to MIC against Candida glabrata MTCC 3019; format: functional; summary of the method: as §2
Pichia kudriavzevii [8] = test: Antifungal activity against Candida krusei MTCC 3020 assessed as inhibition of fungal growth incubated for 24 hrs by agar well diffusion method; format: functional; settings: MTCC 3020, 24 h; summary of the method: as §4
Pichia kudriavzevii [9] = test: Ratio of MFC to MIC against Candida krusei MTCC 3020; format: functional; summary of the method: as §2
[10] = target: Lanosterol 14-alpha demethylase (Candida albicans (strain SC5314 / ATCC MYA-2876) (Yeast), UniProt P10613); test: Inhibition of CYP51 in Candida albicans MTCC 3017 assessed as reduction in ergosterol level incubated for 20 hrs by UV-visible spectrophotometry analysis
Summary of the method: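 Modified Breivik–Owades sterol method: Mueller Hinton broth with compound at 0, 2, 4, 8, 16 µg/mL, inoculated with single Candida colonies, shaken at 200 rpm for 20 h at 30 °C. Pellets washed and weighed, saponified in 25% alcoholic KOH for 70 min at 90 °C, sterols extracted into n-heptane, diluted 1:5 in ethanol and scanned at 230–310 nm. Triplicates.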

Staphylococcus aureus [11] = test: Antibacterial activity against Staphylococcus aureus MTCC 96 assessed as inhibition of bacterial growth incubated for 24 hrs by agar well diffusion method; format: functional; summary of the method: as §3
Staphylococcus aureus [12] = test: Antibacterial activity against Staphylococcus aureus MLS-16 MTCC 2940 assessed as inhibition of bacterial growth incubated for 24 hrs by agar well diffusion method; format: functional; summary of the method: as §3
Candida albicans [13] = test: Fungicidal activity against Candida albicans MTCC 183 assessed as fungal killing incubated for 24 hrs; format: functional; settings: MTCC 183, 24 h; summary of the method: as §1
Candida albicans [14] = test: Ratio of MFC to MIC against Candida albicans MTCC 183; format: functional
Candida albicans [15] = test: Induction of ROS generation in Candida albicans MTCC 3017 assessed as accumulation of intracellular ROS level by measuring fluorescence intensity at 5 to 25 ug/ml after 24 hrs by DCFH-DA probe based fluorimetric assay; format: functional, organism-based
Summary of the method: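 C. albicans MTCC 3017 biofilms grown 24 h at 37 °C in 96-well plates, then treated 24 h with compound at 0, 5, 10, 15, 20, 25 µg/mL; untreated cells served as control. Cells then loaded with 10 µM DCFH-DA for 24 h in the dark, and fluorescence read at 485 nm excitation and 535 nm emission. Triplicates.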

Candida albicans [16] = test: Antifungal activity against Candida albicans MTCC 227 assessed as inhibition of fungal growth incubated for 24 hrs by agar well diffusion method; format: functional; settings: MTCC 227, 24 h; summary of the method: as §4
Candida albicans [17] = test: Ratio of MFC to MIC against Candida albicans MTCC 1637; format: functional
Candida albicans [18] = test: Ratio of MFC to MIC against Candida albicans MTCC 4748; format: functional; summary of the method: as §2
Pichia sporocuriosa [19] = test: Antifungal activity against Issatchenkia hanoiensis MTCC 4755 assessed as inhibition of fungal growth incubated for 24 hrs by agar well diffusion method; format: functional; settings: MTCC 4755, 24 h; summary of the method: as §4
Candida parapsilosis [20] = test: Ratio of MFC to MIC against Candida parapsilosis MTCC 1744; format: functional; summary of the method: as §2
Candida albicans [21] = test: Fungicidal activity against Candida albicans MTCC 1637 assessed as fungal killing incubated for 24 hrs; format: functional; settings: MTCC 1637, 24 h; summary of the method: as §1
Candida albicans [22] = test: Antifungal activity against Candida albicans MTCC 4748 assessed as inhibition of fungal growth incubated for 24 hrs by agar well diffusion method; format: functional; settings: MTCC 4748, 24 h; summary of the method: as §4
Candida albicans [23] = test: Antifungal activity against Candida albicans MTCC 7315 assessed as inhibition of fungal growth incubated for 24 hrs by agar well diffusion method; format: functional; settings: MTCC 7315, 24 h; summary of the method: as §4
MRC5 = test: Cytotoxicity against human MRC5 cells incubated for 48 hrs by MTT assay; format: cell-based; settings: MRC5, 48 h
Summary of the method: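 Normal human lung MRC5 cells grown 24 h in 96-well plates, then exposed to a range of compound concentrations for 48 h. MTT (250 µg/mL) added for 2 h, medium replaced by DMSO, absorbance read at 570 nm. Miconazole positive control, DMSO negative control. Triplicates, mean ± S.D.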

Candida albicans [24] = test: Fungicidal activity against Candida albicans MTCC 7315 assessed as fungal killing incubated for 24 hrs; format: functional; settings: MTCC 7315, 24 h; summary of the method: as §1
Bacillus subtilis = test: Antibacterial activity against Bacillus subtilis MTCC 121 assessed as inhibition of bacterial growth incubated for 24 hrs by agar well diffusion method; format: functional; summary of the method: as §3
Candida albicans [25] = test: Antifungal activity against Candida albicans MTCC 183 assessed as inhibition of fungal growth incubated for 24 hrs by agar well diffusion method; format: functional; settings: MTCC 183, 24 h; summary of the method: as §4
Raoultella planticola = test: Antibacterial activity against Klebsiella planticola MTCC 530 assessed as inhibition of bacterial growth incubated for 24 hrs by agar well diffusion method; format: functional; summary of the method: as §3
Candida albicans [26] = test: Fungicidal activity against Candida albicans MTCC 3018 assessed as fungal killing incubated for 24 hrs; format: functional; settings: MTCC 3018, 24 h; summary of the method: as §1
Candida parapsilosis [27] = test: Antifungal activity against Candida parapsilosis MTCC 1744 assessed as inhibition of fungal growth incubated for 24 hrs by agar well diffusion method; format: functional; settings: Lodderomyces parapsilosis, MTCC 1744, 24 h; summary of the method: as §4
Candida albicans [28] = test: Ratio of MFC to MIC against Candida albicans MTCC 3018; format: functional; summary of the method: as §2
Pichia kudriavzevii [29] = test: Fungicidal activity against Candida krusei MTCC 3020 assessed as fungal killing incubated for 24 hrs; format: functional; settings: MTCC 3020, 24 h; summary of the method: as §1
Candida albicans [30] = test: Fungicidal activity against Candida albicans MTCC 227 assessed as fungal killing incubated for 24 hrs; format: functional; settings: MTCC 227, 24 h; summary of the method: as §1
Candida albicans [31] = test: Ratio of MFC to MIC against Candida albicans MTCC 227; format: functional; summary of the method: as §2
Nakaseomyces glabratus [32] = test: Antifungal activity against Candida glabrata MTCC 3019 assessed as inhibition of fungal growth incubated for 24 hrs by agar well diffusion method; format: functional; settings: MTCC 3019, 24 h; summary of the method: as §4
Candida albicans [33] = test: Antifungal activity against Candida albicans MTCC 3018 assessed as inhibition of fungal growth incubated for 24 hrs by agar well diffusion method; format: functional; settings: MTCC 3018, 24 h; summary of the method: as §4
Candida albicans [34] = test: Ratio of MFC to MIC against Candida albicans MTCC 7315; format: functional; summary of the method: as §2
Micrococcus luteus = test: Antibacterial activity against Micrococcus luteus MTCC 2470 assessed as inhibition of bacterial growth incubated for 24 hrs by agar well diffusion method; format: functional; summary of the method: as §3
Candida albicans [35] = test: Fungicidal activity against Candida albicans MTCC 4748 assessed as fungal killing incubated for 24 hrs; format: functional; settings: MTCC 4748, 24 h; summary of the method: as §1

Lanosterol 14-alpha demethylase, sequence (P10613 whole entry): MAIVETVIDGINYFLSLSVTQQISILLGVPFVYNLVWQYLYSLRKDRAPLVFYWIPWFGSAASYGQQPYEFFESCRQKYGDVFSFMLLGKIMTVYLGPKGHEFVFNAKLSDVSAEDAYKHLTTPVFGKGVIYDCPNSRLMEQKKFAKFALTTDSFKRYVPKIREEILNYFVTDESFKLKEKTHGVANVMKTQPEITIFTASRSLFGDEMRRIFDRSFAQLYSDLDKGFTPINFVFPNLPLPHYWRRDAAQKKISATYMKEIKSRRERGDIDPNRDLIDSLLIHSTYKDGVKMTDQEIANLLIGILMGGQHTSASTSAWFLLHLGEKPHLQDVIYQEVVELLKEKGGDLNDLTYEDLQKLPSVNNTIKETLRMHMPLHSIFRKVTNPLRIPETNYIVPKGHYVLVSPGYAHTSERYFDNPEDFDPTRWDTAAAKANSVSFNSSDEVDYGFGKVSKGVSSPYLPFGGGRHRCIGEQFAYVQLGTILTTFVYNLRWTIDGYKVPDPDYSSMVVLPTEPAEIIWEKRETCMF

- MIC (Pseudomonas aeruginosa): inactive
- MIC (Candida albicans [5]): 3.9 µg/mL (≈ 9.37 µM)
- MIC (Escherichia coli): inactive
- MIC (Candida albicans [6]): 3.9 µg/mL (≈ 9.37 µM)
- MIC (Pichia kudriavzevii [8]): 3.9 µg/mL (≈ 9.37 µM)
- inhibition (INH) [10]: Dose-dependent effect
- MIC (Staphylococcus aureus [11]): inactive
- MIC (Staphylococcus aureus [12]): inactive
- MIC (Candida albicans [16]): 3.9 µg/mL (≈ 9.37 µM)
- MIC (Pichia sporocuriosa [19]): 3.9 µg/mL (≈ 9.37 µM)
- MIC (Candida albicans [22]): 3.9 µg/mL (≈ 9.37 µM)
- MIC (Candida albicans [23]): 3.9 µg/mL (≈ 9.37 µM)
- MIC (Bacillus subtilis): inactive
- MIC (Candida albicans [25]): 3.9 µg/mL (≈ 9.37 µM)
- MIC (Candida parapsilosis [27]): 3.9 µg/mL (≈ 9.37 µM)
- MIC (Nakaseomyces glabratus [32]): 3.9 µg/mL (≈ 9.37 µM)
- MIC (Candida albicans [33]): 3.9 µg/mL (≈ 9.37 µM)
- MIC (Micrococcus luteus): inactive
Structure (SMILES): Clc1ccc(COC(Cn2ccnc2)c2ccc(Cl)cc2Cl)c(Cl)c1 (stereo unspecified) [MICONAZOLE]
- MFC (Nakaseomyces glabratus [1]): 7.8 µg/mL (≈ 18.7 µM)
- Ratio (Pichia sporocuriosa [2]): 2
- MFC (Candida parapsilosis [3]): 7.8 µg/mL (≈ 18.7 µM)
- MFC (Pichia sporocuriosa [4]): 7.8 µg/mL (≈ 18.7 µM)
- Ratio (Nakaseomyces glabratus [7]): 2
- Ratio (Pichia kudriavzevii [9]): 2
- MFC (Candida albicans [13]): 7.8 µg/mL (≈ 18.7 µM)
- Ratio (Candida albicans [14]): 2
- Activity (Candida albicans [15]): Active
- Ratio (Candida albicans [17]): 2
- Ratio (Candida albicans [18]): 2
- Ratio (Candida parapsilosis [20]): 2
- MFC (Candida albicans [21]): 7.8 µg/mL (≈ 18.7 µM)
- IC50 (MRC5): 61.7 µg/mL (≈ 148 µM)
- MFC (Candida albicans [24]): 7.8 µg/mL (≈ 18.7 µM)
- MIC (Raoultella planticola): inactive
- MFC (Candida albicans [26]): 7.8 µg/mL (≈ 18.7 µM)
- Ratio (Candida albicans [28]): 2
- MFC (Pichia kudriavzevii [29]): 7.8 µg/mL (≈ 18.7 µM)
- MFC (Candida albicans [30]): 7.8 µg/mL (≈ 18.7 µM)
- Ratio (Candida albicans [31]): 2
- Ratio (Candida albicans [34]): 2
- MFC (Candida albicans [35]): 7.8 µg/mL (≈ 18.7 µM)

— ChEMBL document CHEMBL4373647, “Design, synthesis, and antimicrobial evaluation of 1,4-dihydroindeno[1,2-c]pyrazole tethered carbohydrazide hybrids: exploring their in silico ADMET, ergosterol inhibition and ROS inducing potential” (Medchemcomm, 2019)
